Screen size: about 290,000 compounds; about 1,300 (0.45%) were called active. The list comes from a sample in which actives are over-represented; it also holds similar structures and randomly drawn compounds. Unmarked numbers belong to inactive results.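 Rule for the calls: active = inhibition above the mean plus 3 SD of all compounds in the same screening run (cut at about 4.5% in these data); inactive = the rest.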
Test system: metallo-beta-lactamase IMP-1 (Pseudomonas aeruginosa)
Test: IMP-1 metallo-beta-lactamase inhibitors, primary screen, biochemical, epi-absorbance readout, Pseudomonas aeruginosa enzyme (AID 1556);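 note: 0% = IMP-1 with DMSO and 100% = DMSO wells lacking enzyme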
Conditions: purified IMP-1, nitrocefin hydrolysis, epi-absorbance fluorescence; at 5.6 µM; stronger effect = higher value
How it was run: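 System – purified recombinant IMP-1 beta-lactamase · Input – IMP-1 dispensed at 0.2 nM · Timing – 15 min preincubation plus 25 min reaction at 25 °C · Signal – Epi-absorbance fluorescence, 480 nm excitation, 530 nm emission · Measure – percent IMP-1 inhibition derived from blank-referenced optical density · Controls – Enzyme-plus-DMSO low control, enzyme-free DMSO high control · Replication – singlicate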

Structure (SMILES)	inhibition
Cc1ccc(CNC(=O)C2CCN(S(=O)(=O)c3ccc4nc5c(c(C(=O)O)c4c3)CC(C)CC5)CC2)cc1 (configuration not stated)	5.35% (active)
CCOC(=O)c1c(C)[nH]c(C(=O)NCCN2CCOCC2)c1C	-0.4%
COc1ccc(NC(=O)Cn2ncn3c(cc4ccccc43)c2=O)c(OC)c1OC	-2.6%
C=CCNC(=S)/N=c1/ccccn1Cc1ccccc1	16.2% (active)
O=C(CSc1nnnn1-c1ccc(O)cc1)N1N=C(c2ccc3ccccc3c2)CC1c1ccccc1 (configuration not stated)	-2.75%
O=C(N/N=C/c1cc(Cl)cc([N+](=O)[O-])c1O)C(O)(c1ccccc1)c1ccccc1	-3.33%
Nc1ccc2nc3c(=O)[nH]c(=S)[nH]c3nc2c1	26.7% (active)
CC(=O)Nc1ccccc1Sc1ccc2c3c(cccc13)C(=O)N(c1ccc(C)cc1)C2=O	-1.41%
COc1ccc(Cl)cc1NC(=O)CCS(=O)(=O)c1ccc(Br)cc1	9.04% (active)
COc1cccc(CNC(=O)C2CC(=O)N(C3CCCCCCC3)C2)c1 (configuration not stated)	-1.11%
COc1ccc2c(c1)c1nc3n(c(=O)c1n2CC(=O)Nc1ccccc1)CCS3	-0.04%
O=C(O)c1c(NC(=O)N2CCCC2)sc2c1CCCC2	-2.5%
CCCc1cc(=O)oc2c(C)c(OCC(=O)NCc3ccccn3)ccc12	-4.36%
CC1=C(C(=O)Nc2ccccc2)C(c2ccco2)C(C#N)=C(SCC(N)=O)N1 (configuration not stated)	-0.1%
CSCCC(NC(=O)c1ccc(Cl)cc1Cl)C(=O)NNC(=O)c1csc(N2CCOCC2)n1 (configuration not stated)	-2.46%
CS(=O)(=O)c1sc2nc(-c3ccccc3)cc(-c3ccccc3)c2c1N	5.43% (active)
O=C(CCS(=O)(=O)c1ccc(Br)cc1)NCCc1ccc(Cl)cc1	0.69%
COc1ccccc1-c1sc2ccccc2c1-c1ccc(C(C)=O)cc1	1.15%
CC(NC(=O)COc1ccc(-c2ccccc2)cc1)C1CCCO1 (configuration not stated)	-0.53%
CN1C/C(=C/c2cccs2)C(=O)/C(=C\c2cccs2)C1	0.42%
Cc1cc(/C=C2\SC(=O)N(C)C2=O)c(C)n1-c1cccc(C(=O)O)c1	-1.7%
COc1ccc(N2CCN(S(=O)(=O)c3ccc4c(c3)N(C(C)=O)CCO4)CC2)cc1	-2.08%
NS(=O)(=O)c1ccc(NC(=O)COC(=O)c2c3c(nc4ccccc24)/C(=C\c2ccc4c(c2)OCO4)CCC3)cc1	28% (active)

Structure (SMILES)	inhibition
Cc1cc2occ(CC(=O)NNC(=O)c3ccccc3F)c2cc1C	7.82% (active)
COc1ccc(CNC(=O)C(=O)NCC2OCCN2C(=O)c2ccc(OC)cc2)cc1 (configuration not stated)	-0.68%
O=C(N/N=C/c1coc2ccccc2c1=O)c1cc2ccccc2o1	-0.92%
COc1cc(/C=C2/SC(=S)N(Cc3ccccc3)C2=O)cc(OC)c1O	10% (active)
COc1ccc(C(=O)/C=C/Nc2ccccn2)cc1	5.05% (active)
CC(C)(C)OC(=O)NCCCCCC(=O)N/N=C/c1coc2ccccc2c1=O	-0.81%
Oc1ccc2ccc3cccc[n+]3c2c1	34.3% (active)
Cc1nc2sc(C(=O)c3ccccc3)c(N)c2c2c1CCCC2	-2.49%
Cc1ccccc1NC(=O)Cn1cc(C(=O)C2CC2)c2ccccc21	-0.7%
COc1cc(-c2cc(C(=O)OCC(=O)Nc3ccc4c(c3)OCO4)c3ccccc3n2)cc(OC)c1OC	-2.57%
CCc1ccccc1N(CC(=O)NCC1CCCO1)C(=O)CCC(=O)Nc1nccs1 (configuration not stated)	-4.39%
CNc1nc(-c2ccccc2)cc(-c2ccccc2)n1	2.66%
COc1ccc(NC(=O)CCC(=O)Nc2nnc(C3CCCCC3)s2)cc1	-2.6%
CCCCc1ccc(NC(=O)NCc2cccnc2)cc1	-2.87%
CCSc1nnc(SCC(=O)NNC(=O)c2ccccc2F)s1	-3.43%
Cc1cc(OCC(=O)NCC(O)c2ccccc2)c2c(C)c(C)c(=O)oc2c1 (configuration not stated)	-1.48%
COc1ccccc1N1CCN(S(=O)(=O)CCNC(=O)c2ccc(OC(C)C)cc2)CC1	-1.73%
Cc1sc2ncn(CC(=O)NCCCC(=O)N(C)Cc3ccccc3)c(=O)c2c1C	-3.46%
O=c1[nH]c2c(c(=O)n1Cc1ccccc1)CCC2	-1.53%
Cc1ccccc1NC(=O)CSc1ccc2nnc(-c3ccccn3)n2n1	-1.21%
Cc1cc(NC(=O)CSc2nnc(Nc3ccccc3F)s2)no1	-0.94%
Cc1cccc(C)c1NC(=O)N1CC=C(n2c(=O)[nH]c3ccccc32)CC1	-4.93%
CC(=O)Nc1ccc(S(=O)(=O)N2CCSCC2)cc1	-4.96%

Structure (SMILES)	inhibition
COc1ccc(CC(NC(C)=O)C(=O)NC2CCN(C(=O)C3CC3)CC2)cc1OC (configuration not stated)	-2.45%
COc1ccc(/C=N/Nc2ccccc2C(=O)O)cc1	-1.08%
O=C(Nc1ccc(F)cc1)C(=O)c1cn(CC(=O)N2CCOCC2)c2ccccc12	-5.04%
CCCN(CCC)c1nc2c(C)cccn2c(=O)c1/C=C1/SC(=S)N(Cc2ccco2)C1=O	7.59% (active)
Cc1ccccc1NC(=O)CN1C(=O)N/C(=C\c2cccn2-c2cccc(C(=O)O)c2)C1=O	-2.07%
O=C(NCCc1ccc(Cl)cc1)C1CC(=O)N(C2CCCCC2)C1 (configuration not stated)	-3.24%
Cc1cccc(OCC(=O)Nc2ccc(C(=O)O)cc2NC(=O)COc2cccc(C)c2)c1	-0.18%
N#C/C(=C\c1cccnc1)C(=O)Nc1ccc(SC(F)F)cc1	-1.66%
COC(=O)c1nc(NC(=O)c2ccc(F)cc2)n[nH]1	-1.83%
COc1ccc(CNC(=O)CN(c2ccc(OC)c(Cl)c2)S(=O)(=O)c2ccc(C)cc2)cc1	-0.9%
C/C(=N\Nc1ncc(Cl)cc1Cl)c1cccs1	-0.11%
CC(=O)Nc1ccc(S(=O)(=O)N(C)c2nc3ccccc3nc2Cl)cc1	-0.55%
Cc1ccc(CNC(=O)C(=O)c2cn(CC(=O)N3CCOCC3)c3ccccc23)cc1	-2.82%
Cc1ccc(C2C3=C(Nc4[nH]n(-c5ccccc5)c(=O)c42)c2ccccc2C3=O)cc1 (configuration not stated)	-5.01%
O=C(c1ccccc1)N1N=C(c2ccccc2O)CC1c1ccc(Br)cc1 (configuration not stated)	-4.1%
O=[N+]([O-])c1cc(Cl)cc(/C=N/NC(=S)Nc2cc(S(=O)(=O)N3CCOCC3)ccc2Cl)c1O	-0.24%
Cc1cc(Cl)ccc1OCCCC(=O)Nc1cccc(-n2cnnn2)c1	-1.81%
CCOc1cc(NC(=O)c2cnccn2)c(OCC)cc1NC(=O)c1ccc(C)cc1	-4.22%
O=C(NN1C(=O)C2C3C=CC(O3)C2C1=O)c1ccccc1 (configuration not stated)	-2.31%
O=C(COC(=O)c1ccc(N2CCCC2=O)cc1)c1ccc(OC(F)F)cc1	-0.84%
CCn1cc(CN2CCC(n3nccc3NC(=O)CCCc3ccccc3)CC2)c(C)n1	-2.27%
Cc1ccc(Nc2nnc(SCC(=O)c3cc4ccccc4o3)s2)cc1C	-0.86%
CC(=O)c1ccc(-c2ccc(Cn3c(C)nc4cc(N)c(C)nc43)cc2)cc1	-0.56%

Structure (SMILES)	inhibition
CCCCC(c1nnnn1CS(=O)(=O)c1ccc(C)cc1)N1CCC(C(N)=O)CC1 (configuration not stated)	0.14%
CCOc1ccc(-n2c(SCC(=O)Nc3ccc(OC)cc3)nc3sc4c(c3c2=O)CCN(C)C4)cc1	7.22% (active)
CCCCC(=O)Nc1nc(C)c(-c2csc(Nc3ccc(Cl)cc3)n2)s1	0.37%
O=C1CC(Cc2ccccc2)C(=O)N1c1ccc(Cl)cn1 (configuration not stated)	-3.13%
Cc1ccc2c(CC(=O)NCc3cccs3)coc2c1	-1.74%
COc1ccc(C(=O)NN2C(=O)C3C(c4ccccc4)C=CC(c4ccccc4)C3C2=O)cc1 (configuration not stated)	53.9% (active)
Cc1ccc2occ(/C=N/NC(=O)c3ccccc3C)c(=O)c2c1	4.69% (active)
COc1ccc(S(=O)(=O)N2CCOC2CNC(=O)C(=O)NCc2ccncc2)cc1C (configuration not stated)	-3.35%
Cc1ccc2[nH]c(=O)c(CN(C)S(=O)(=O)c3cccc4nonc34)cc2c1	0.09%
Cc1ccc(S(=O)(=O)N2CCN=C2SCc2c(F)cccc2Cl)cc1	0.72%
Cc1cccc(N2CCN(C(=O)c3cccc(N4C(=O)C5C6C=CC(C6)C5C4=O)c3)CC2)c1C (configuration not stated)	-2.92%
c1ccc(-c2nccc(-c3ccc(-n4cnc5ccccc54)cc3)n2)nc1	15.8% (active)
CCN(c1ccccc1)S(=O)(=O)c1cc2c(cc1C)n(C)c(=O)c(=O)n2C	-1.34%
C/C(=N\NS(=O)(=O)c1ccc(Br)cc1)c1cccs1	-3.54%
Cc1occc1C(=O)NC1CCCN(Cc2ccc(CC(C)C)cc2)C1 (configuration not stated)	-3.33%
Cc1nn(C)cc1N1C(=O)c2cccc3c(N)ccc(c23)C1=O	22.2% (active)
Cc1ccc(C(=O)O)cc1-c1ccc(/C=C2\SC(=O)N(CC(=O)Nc3ccc4c(c3)OCO4)C2=O)o1	8.27% (active)
Cc1ccc(C(=O)NCC(=O)NCc2cc(=O)n(C)c(=O)n2C)cc1	-0.88%
CN(C)c1nc(-c2cccnc2)nc(-c2ccc(Cl)cc2)c1C#N	-2.58%
CC1CCN(C(=O)CCNC(=O)c2ccccc2)CC1	-1.09%
COc1cccc(CNS(=O)(=O)c2ccc3c(c2)N(C(C)=O)CCS3)c1	0.57%
CC(NC(=O)CCCC1CCCCC1)c1ccc(S(N)(=O)=O)cc1 (configuration not stated)	-1.72%
CC(C)c1ccc(N(C(=O)c2ccco2)C(C(=O)NC2CCCC2)c2cccnc2)cc1 (configuration not stated)	-1.29%
